Cneo AK release = Cryptococcus neoformans lysis via adenylate kinase release. C. neoformans lysis, adenylate kinase release luminescence, 4 h; normalised: neutral wells 0, clomiphene wells 100. lysis activity, % at 15 µM. 360,000 compounds, 0.2% hits. AID 651654;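 active means mean lysis activity across replicates of at least 80%, whatever share of replicates individually reach that level; inactive means mean lysis activity below 80%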
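Material: C. neoformans cells | Amount: Yeast cell density of 5 × 10^6 cells/mL | Medium: Fresh YPD growth medium | Dosing: Single dose | Times: Static 4 h at 37 °C with compound, 1 h detection | Detection: AK luminescence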
PGC1a acetyl inh = modulators of PGC1a acetylation | U2OS PGC1a acetylation, AlphaScreen anti-acetyl-lysine; with virally co-expressed GCN5 acetyltransferase | 350,000 compounds, 0.17% hits | inhibition, % at 15.6 µM;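 active means every replicate shows inhibition of at least 40%; inconclusive means mean inhibition at least 40% but some replicate below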;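 further: 0% = neutral control wells and 100% = positive control wells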
Wnt act = Wnt/beta-catenin pathway activation | Wnt/beta-catenin reporter cell assay, activator, plate reader | activation, % at 9.35 µM | 300,000 compounds, 1.2% hits | AID 743398; in the data active means activation above about 30%, passing the limit was not always enough; inconclusive means no clear call, values can overlap the other calls;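 further: 0% = neutral control wells and 100% = positive control wells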
MITF TRPM1 HTS = MITF TRPM1 promoter activation in melanoma cells; 300,000 compounds, 0.75% hits; activation, % at 12.5 µM; SK-MEL-5 TRPM1-promoter luciferase, 24 h; % of positive control, neutral wells = 0; AID 588334;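 active means mean activation of at least 80% with every replicate also reaching 80%; inconclusive means mean reaches 80% but some replicate falls short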;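 further: 0% = neutral control wells and 100% = parthenolide positive control wells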
Numbers without * were called inactive; ? = inconclusive; . = not tested or not shown. This is a sample that favours compounds with a hit; in the whole collection about 1.5% have one here.

SMILES	Cneo AK release	PGC1a acetyl inh	Wnt act	MITF TRPM1 HTS
O=C(CC1CC1)N1CC(=O)N2[C@H](CO)[C@@H](c3ccc(C#Cc4ccccc4)cc3)[C@H]2C1	.	0	.	.
O=C(c1ccncc1)N1CC2(C1)[C@H](c1ccccc1)[C@@H](CO)N2CC1CCCC1	.	-3	.	.
CC(=O)Nc1ccc2c(c1)C(=O)N(C)[C@H]1CC[C@H](CC(=O)NCc3ccc(F)cc3)O[C@H]1CO2	1	1	.	.
O=C(NCc1nnc(SCC(=O)N2CCCc3ccccc32)o1)c1c(F)cccc1Cl	.	-7	50*	-2
Cn1cccc1C(=O)OCC(=O)c1cc2ccccc2o1	-3	.	34*	34
O=C(O)Cc1sc(Nc2ccccc2)nc1-c1cccs1	.	.	35*	20
COC(=O)c1c(-c2cc(OC)cc(OC)c2)sc2ccc(OC)cc12	-5	-11	7	37
Cc1ccccc1OCc1nc2ccccc2[nH]1	.	-2	15	74
Cc1ccc(C2CCN(C(=S)NC3CCCCC3)C2)cc1 (configuration not stated)	119*	10	10	13
C[C@@H]1CCCCO[C@@H](CN(C)S(=O)(=O)c2ccccc2)[C@H](C)CN([C@@H](C)CO)C(=O)c2cc(NC(=O)Nc3ccc(F)cc3)ccc2O1	105*	6	.	.
CCCCN(C(=O)CC1OC(=O)c2ccccc21)c1c(N)n(CCCC)c(=O)[nH]c1=O (configuration not stated)	1	.	0	1
COc1ccccc1Oc1ccc2c(c1)C(=O)N(c1ccc(C)cc1)C2=O	.	104*	.	14
O=C(Nc1ccc(-c2nc3cccnc3s2)cc1)c1ccco1	-2	.	20	.
COC(=O)c1c(-c2ccc(S(C)(=O)=O)cc2)sc2cc(OC)ccc12	-1	5	?	58
COc1ccc(CCC(=O)Nc2nc3ccccc3[nH]2)cc1OC	.	0	.	-1
COC1=CC(=O)c2nc(Cl)ccc2C1=O	.	.	-3	.
COc1ccc2cc(C[C@@H]3CC[C@@H](CO)O3)ccc2c1	-2	11	21	118*
Cc1ccc(SCn2nnc3ccccc3c2=O)c(C)c1	.	9	27	110*
COc1ccc(-c2noc(-c3ccco3)n2)cc1OC	-3	-2	50*	?
Nc1cccc2cc(-c3ccccc3)oc12	-3	.	-2	115*
CC(C)(C)c1cc(NC(=O)Nc2ccccc2)no1	-7	20	41*	113*
C[C@H](CO)N1C[C@H](C)[C@@H](CN(C)Cc2ccccc2)Oc2c(NC(=O)Nc3ccccc3)cccc2C1=O	2	-19	.	.
O=C(c1cccnc1)N1CC(=O)N2[C@H](CO)[C@@H](c3ccc(-c4ccccc4F)cc3)[C@H]2C1	.	-13	.	.
Cc1nn(CCOc2ccccc2)c(=O)n1-c1c(F)cccc1F	.	-13	60*	.
Cc1noc(C)c1NC(=O)Nc1ccc2c(c1)C(=O)N([C@@H](C)CO)C[C@@H](C)[C@H](CN(C)CC1CCCCC1)OCCCC[C@H](C)O2	-1	.	.	.
SMILES	Cneo AK release	PGC1a acetyl inh	Wnt act	MITF TRPM1 HTS
Fc1ccc(OCc2nc(-c3cccs3)no2)cc1	0	5	12	72
CCOC(=O)c1ccc(NC(=O)CC2SCCNC2=O)cc1 (configuration not stated)	1	11	41*	.
C[C@@H]1CN([C@H](C)CO)C(=O)c2cc(NC(=O)CCC(F)(F)F)ccc2O[C@@H](C)CCCCO[C@H]1CN(C)Cc1ccncc1	0	2	.	.
CC(=O)Nc1ccc(S(=O)(=O)N=S(C)C)cc1	0	31	0	.
COCc1nn2c(N)c(C#N)cnc2c1-c1ccccc1	-1	2	-2	-8
COc1cc(/C=C(\C#N)c2ccccn2)cc(OC)c1O	.	-16	-4	1
O=C(OCC(=O)c1ccc[nH]1)c1ccccc1	.	-5	-1	64
CC(C)CC#Cc1ccc2c(c1)O[C@H](CN(C)C(=O)Cc1ccncc1)[C@@H](C)CN([C@H](C)CO)S2(=O)=O	-5	5	.	.
CSCCC(NC(=O)c1ccco1)C(=O)NC1CCC(C)CC1 (configuration not stated)	-1	.	24	112*
CC(C)NC(=O)N[C@H]1CC[C@H](CC(=O)NCCN2CCCC2)O[C@@H]1CO	-2	1	.	.
CN1[C@H](C(=O)NCCc2ccccc2)[C@@H](CO)[C@@H]2Cn3c(cccc3=O)[C@@H]21	-3	-7	.	.
CC1(C)CC(=O)c2sc(NC(=O)c3cccs3)nc2C1	-10	.	.	9

Screening results (PubChem)
